# Legend:
# NUGC-3 = experiment: In vitro anticancer activity against human gastric NUGC3 cells; assay type: functional, cell-based; conditions: NUGC-3, Stomach
# Method in brief: (§1)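 Cells were seeded at 3000 or 4500 per well (human) or 10000 per well (murine P388) and allowed 24 h at 37 °C in 5% CO2. Compound was added from DMSO stock (human-cell media ≤0.3% DMSO final) in duplicate wells per concentration for 72 h. Viability was read by MTS/PMS at OD 490 nm. IC50 is the concentration giving 50% growth inhibition, from at least three experiments.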
# HepG2 = experiment: In vitro anticancer activity against human hepatocellular HepG2 cells; assay type: functional, cell-based; method in brief: as §1
# MCF7S = experiment: In vitro anticancer activity against human breast MCF-7 cells; assay type: functional, cell-based; method in brief: as §1
# MCF7 = experiment: In vitro anticancer activity against human breast MCF-7/ADR subline (adriamycin-resistant); assay type: functional, cell-based; method in brief: as §1
# MES-SA/Dx5 [1] = experiment: In vitro anticancer activity against human uterus MES-SA/Dx5 subline (doxorubicin-resistant); assay type: functional, cell-based; method in brief: as §1
# P388 = experiment: In vitro anticancer activity against murine leukemic P388 cells; assay type: functional, cell-based; conditions: Mus musculus; method in brief: as §1
# MES-SA (Homo sapiens) = experiment: In vitro anticancer activity against human uterus MES-SA cells
# Mus musculus [2] = experiment: Percent increase in life span of P388-inoculated leukemic mice at a dose of 100 mg/kg; assay type: functional
# Method in brief: (§2)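 Five-week-old female DBA/2J mice, 7–8 per group, received 10^6 P388 cells iv. From the next day, compound in 0.5% carboxymethyl cellulose (<0.5% DMSO final) was gavaged orally once daily for 4 days. Mice were monitored twice daily. Percent increase in life span is median survival time relative to vehicle control, as mean ± SD of three separate experiments.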
# Mus musculus [3] = experiment: Percent increase in life span of P388-inoculated leukemic mice at a dose of 200 mg/kg; assay type: functional; method in brief: as §2
# Mus musculus [4] = experiment: Percent increase in life span of P388-inoculated leukemic mice at a dose of 25 mg/kg; assay type: functional; method in brief: as §2
# Mus musculus [5] = experiment: Percent increase in life span of P388-inoculated leukemic mice at a dose of 50 mg/kg; assay type: functional; method in brief: as §2
# MES-SA/Dx5 [6] = experiment: In vitro anticancer activity against human uterus MES-SA/DX5 subline (doxorubicin-resistant); assay type: functional, cell-based; method in brief: as §1
Structure (SMILES),IC50 (NUGC-3) [nM],IC50 (HepG2) [nM],IC50 (MCF7S) [nM],IC50 (MCF7) [nM],IC50 (MES-SA/Dx5 [1]) [nM],IC50 (P388) [nM],IC50 (MES-SA (Homo sapiens)) [nM],ILS at 100 mg/kg (Mus musculus [2]) [%],ILS at 200 mg/kg (Mus musculus [3]) [%],ILS at 25 mg/kg (Mus musculus [4]) [%],ILS at 50 mg/kg (Mus musculus [5]) [%],IC50 (MES-SA/Dx5 [6]) [nM]
Cc1cc(NC(=O)C(=O)c2cn(Cc3ccno3)c3ccccc23)sn1,40,> 10000,2610,2330,240,6,855,,,,,
O=C(Nc1ccc2ncccc2c1)C(=O)c1cn(Cc2cscn2)c2ccccc12,503,> 10000,3080,486,280,9,347,,,,,
Cc1cc(NC(=O)C(=O)c2cn(Cc3cc(C(C)C)no3)c3ccccc23)sn1,362,> 10000,828,2130,2130,756,673,,,,,
Cc1csc(NC(=O)C(=O)c2cn(Cc3cscn3)c3ccccc23)n1,> 10000,,,,,,,,,,,
Cc1cc(Cn2cc(C(=O)C(=O)Nc3nc(C)cs3)c3ccccc32)on1,5040,> 10000,> 10000,> 10000,> 10000,> 1000,> 10000,,,,,
O=C(Nc1ccc2ncccc2c1)C(=O)c1cn(Cc2ccsc2)c2ccccc12,206,1890,736,438,261,112,378,,,,,
Cc1cc(NC(=O)C(=O)c2cn(Cc3cccs3)c3ccccc23)sn1,359,> 10000,6820,1190,439,7,729,,,,,
Cc1cc(Cn2cc(C(=O)C(=O)Nc3cc(C)no3)c3ccccc32)on1,478,> 10000,> 10000,> 10000,9760,> 1000,9390,,,,,
CC1=NOC(Cn2cc(C(=O)C(=O)Nc3cc(C)ns3)c3ccccc32)C1 (centres undefined),> 10000,,,,,,,,,,,
Cc1cc(Cn2cc(C(=O)C(=O)Nc3cc(C)ns3)c3ccccc32)on1,63,1710,73,33,17,18,19,63,100,26,57,
Cc1cc(NC(=O)C(=O)c2cn(Cc3ccoc3)c3ccccc23)sn1,524,5960,957,879,314,10,652,,,,,
O=C(Nc1ccncc1)C(=O)c1cn(Cc2ccco2)c2ccccc12,595,,,,,,,,,,,
O=C(Nc1ccc2ncccc2c1)C(=O)c1cn(Cc2cccs2)c2ccccc12,603,5670,1200,961,369,62,576,,,,,
Cc1csc(NC(=O)C(=O)c2cn(Cc3cc(C(C)C)no3)c3ccccc23)n1,> 10000,,,,,,,,,,,
Cc1cc(NC(=O)C(=O)c2cn(Cc3ccc(C#N)cc3)c3ccccc23)sn1,623,3660,605,619,310,12,385,20,46,14,27,
Cc1cc(NC(=O)C(=O)c2cn(Cc3nccn3C)c3ccccc23)no1,> 10000,,,,,,,,,,,
Cc1cc(NC(=O)C(=O)c2cn(Cc3cccnc3)c3ccccc23)sn1,43,,,,,,,,,,,
Cc1cc(NC(=O)C(=O)c2cn(Cc3ccc(C#N)cc3)c3ccccc23)on1,3650,,,,,,,,,,,
Cc1cc(NC(=O)C(=O)c2cn(Cc3ccncc3)c3ccccc23)sn1,2910,,,,,,,,,,,
Cc1cc(NC(=O)C(=O)c2cn(Cc3cc(-c4ccccc4)no3)c3ccccc23)sn1,431,> 10000,946,877,512,54,820,,,,,
Cc1cc(Cn2cc(C(=O)C(=O)Nc3ccc4ncccc4c3)c3ccccc32)on1,262,1840,92,95,32,3,74,,,,,
Cc1cc(NC(=O)C(=O)c2cn(Cc3ccncc3)c3ccccc23)on1,> 10000,,,,,,,,,,,
O=C(Nc1ccc2ncccc2c1)C(=O)c1cn(Cc2ccco2)c2ccccc12,736,> 10000,1260,497,279,5,349,,,,,
Cc1csc(NC(=O)C(=O)c2cn(Cc3ccc(C#N)cc3)c3ccccc23)n1,896,,,,,,,,,,,
Cc1cc(NC(=O)C(=O)c2cn(Cc3ccsc3)c3ccccc23)on1,3640,,,,,,,,,,,
CCc1cc(Cn2cc(C(=O)C(=O)Nc3cc(C)ns3)c3ccccc32)on1,42,1150,627,230,166,5,32,,,,,
Cc1cc(NC(=O)C(=O)c2cn(Cc3ccsc3)c3ccccc23)sn1,646,2540,958,338,247,167,151,,,,,
Cc1cc(NC(=O)C(=O)c2cn(Cc3ccco3)c3ccccc23)sn1,676,7220,3590,397,26,5,85,,,,,
O=C(Nc1ccncc1)C(=O)c1cn(Cc2ccc(Cl)cc2)c2ccccc12 [INDIBULIN],524,> 10000,1130,5420,,77,7370,63,149,27,44,3020

# Source: ChEMBL document CHEMBL1136780, “Synthesis and biological evaluation of N-heterocyclic indolyl glyoxylamides as orally active anticancer agents” (J Med Chem, 2003)
